Experimental data taken from ChEMBL document CHEMBL4265989, “ω-Hydroxylation of α-tocopheryl quinone reveals a dual function for cytochrome P450-4F2 in vitamin E metabolism” (Bioorg Med Chem, 2018).

Experiments:
Type in all cases: ADME
Cytochrome P450 4F2 [1] = target: T1, Cytochrome P450 4F2 (Homo sapiens, UniProt P78329); test: (§1) Drug level assessed as recombinant human CYP4F2 expressed in insect cell microsomes-mediated compound formation treated with BSA bound d6-alpha-tocopheryl quinone at 10 uM preincubated for 10 mins followed by NADPH addition measured after 20 mins in presence of recombinant human CYP reductase and cytochrome b5 by LS-MS analysis; settings: recombinant enzyme
T1 sequence (P78329 whole entry): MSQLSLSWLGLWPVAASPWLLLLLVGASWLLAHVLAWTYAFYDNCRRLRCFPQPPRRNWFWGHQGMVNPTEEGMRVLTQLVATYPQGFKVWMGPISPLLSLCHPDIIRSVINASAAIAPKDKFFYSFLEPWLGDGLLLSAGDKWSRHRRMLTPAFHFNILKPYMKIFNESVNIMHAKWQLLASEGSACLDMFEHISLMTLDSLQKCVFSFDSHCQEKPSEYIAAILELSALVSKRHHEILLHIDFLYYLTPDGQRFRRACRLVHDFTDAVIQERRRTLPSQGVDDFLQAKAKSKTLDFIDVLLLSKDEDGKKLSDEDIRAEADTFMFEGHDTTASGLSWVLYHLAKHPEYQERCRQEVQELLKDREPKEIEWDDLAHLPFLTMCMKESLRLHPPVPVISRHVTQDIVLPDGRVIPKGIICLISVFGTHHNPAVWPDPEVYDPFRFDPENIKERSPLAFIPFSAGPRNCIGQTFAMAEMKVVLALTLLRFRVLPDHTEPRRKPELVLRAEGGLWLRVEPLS
Summary of the method: (§2)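 Insect cell microsomes co-expressing recombinant human CYP4F2, cytochrome b5 and NADPH P450 reductase (100 pmol CYP/mL) in 100 mM KH2PO4 pH 7.2 with d6-αTQ–BSA complex (10 μM). Preincubated 10 min at 37 °C, then NADPH added to 1 mM final; 20 min at 37 °C, then chilled on ice. Internal standard d0-ω-hydroxy-αTQ added, extracted with ethyl acetate then hexanes:MTBE. Products identified by reversed-phase C18 LC-MS retention time and mass spectra.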

Cytochrome P450 4F2 [2] = target: T1, Cytochrome P450 4F2; test: Drug level in human liver microsomes treated with BSA bound d6-alpha-tocopheryl quinone assessed as CYP4F2-mediated compound formation at 4.4 mM preincubated for 10 mins followed by NADPH addition measured after 20 mins by LS-MS analysis
Summary of the method: (§3)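 Pooled human liver microsomes (20 mg/ml protein) in 100 mM KH2PO4 pH 7.2. d6-αTQ–BSA complex added from a 4.4 mM stock. Preincubated 10 min at 37 °C, then NADPH added to 1 mM final (NAD at 1 mM if used); 20 min at 37 °C, then chilled on ice. d0-ω-hydroxy-αTQ added as internal standard, extracted with ethyl acetate then hexanes:MTBE. Read-out by positive-ion C18 LC-MS.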

Cytochrome P450 4F2 [3] = target: T1, Cytochrome P450 4F2; test: as §1, with “formation by measuring compound retention time” for “formation”; settings: recombinant enzyme; summary of the method: as §2
Cytochrome P450 4F2 [4] = target: T1, Cytochrome P450 4F2; test: Drug level in human liver microsomes treated with BSA bound d6-alpha-tocopheryl quinone assessed as CYP4F2-mediated compound formation by measuring compound retention time at 4.4 mM preincubated for 10 mins followed by NADPH addition measured after 20 mins by LS-MS analysis; summary of the method: as §3

Drug metabolism (Cytochrome P450 4F2 [1]) | Drug metabolism (Cytochrome P450 4F2 [2]) | Retention_time (Cytochrome P450 4F2 [3]) | Retention_time (Cytochrome P450 4F2 [4]) | SMILES
Metabolite_Detected | Metabolite_Detected | 7.42 min | 7.1 min | [2H]C([2H])([2H])C1=C(C)C(=O)C(CC[C@](C)(O)CCC[C@H](C)CCC[C@H](C)CCCC(C)C(=O)O)=C(C([2H])([2H])[2H])C1=O (stereo not given in full)
Metabolite_Detected | Metabolite_Detected | 8.8 min | 8.8 min | [2H]C([2H])([2H])C1=C(C)C(=O)C(CC[C@](C)(O)CCC[C@H](C)CCC[C@H](C)CCCC(C)CO)=C(C([2H])([2H])[2H])C1=O (stereo not given in full)

SMILES | Drug metabolism (Cytochrome P450 4F2 [1]) | Drug metabolism (Cytochrome P450 4F2 [2]) | Retention_time (Cytochrome P450 4F2 [3]) | Retention_time (Cytochrome P450 4F2 [4])
[2H]C([2H])([2H])C1=C(C)C(=O)C(CC[C@](C)(O)CCC[C@H](C)CCC[C@H](C)CCCC(C)C)=C(C([2H])([2H])[2H])C1=O | – | Metabolite_Detected | – | 11.87 min
